Experimental findings from ChEMBL document CHEMBL3414516, “Novel pyridyl substituted 4,5-dihydro-[1,2,4]triazolo[4,3-a]quinolines as potent and selective aldosterone synthase inhibitors with improved in vitro metabolic stability” (J Med Chem, 2015) are described below.

Usually IC50 stands for the concentration at which inhibition is half-maximal. Read a high IC50 as a need for much substance.

One assay concerns the target T1, Aromatase (Homo sapiens, UniProt P11511).
T1 sequence (P11511 whole entry): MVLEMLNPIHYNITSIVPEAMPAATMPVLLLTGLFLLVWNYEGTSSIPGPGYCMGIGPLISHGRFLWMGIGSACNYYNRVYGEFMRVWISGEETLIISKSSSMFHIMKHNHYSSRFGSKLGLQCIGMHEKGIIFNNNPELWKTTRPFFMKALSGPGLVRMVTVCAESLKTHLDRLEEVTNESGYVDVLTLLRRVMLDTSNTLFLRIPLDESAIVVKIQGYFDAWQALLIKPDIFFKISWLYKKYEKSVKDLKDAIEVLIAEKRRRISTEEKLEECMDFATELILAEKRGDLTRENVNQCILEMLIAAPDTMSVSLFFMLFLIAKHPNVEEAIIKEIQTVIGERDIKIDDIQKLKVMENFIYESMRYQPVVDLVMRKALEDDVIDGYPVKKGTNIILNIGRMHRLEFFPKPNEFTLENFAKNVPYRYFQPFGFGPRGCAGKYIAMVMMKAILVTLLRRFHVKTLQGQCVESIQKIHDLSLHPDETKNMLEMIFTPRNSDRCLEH
Nature of the assay: Inhibition of CYP19 in human placental microsomes using [1beta-3H]androstenedione substrate. Also noted: species or system Placenta.
Regarding `Fc1cc2c(cc1-c1cccnc1)CCc1nnc(-c3ccncc3)n1-2`, the IC50 was greater than 10 µM.

Regarding `Fc1cc2c(cc1-c1cccnc1)CCc1nncn1-2`, the half-inhibitory concentration (IC50) was greater than 10 µM.

For the compound `Cc1nnc2n1-c1c(F)cc(-c3cncc(-c4ccccc4)c3)cc1CC2`, the IC50 was greater than 10 µM.

Turning to `CC(=O)c1cncc(-c2cc(F)c3c(c2)CCc2nnc(C)n2-3)c1`, the IC50 is greater than 10 µM.

The compound `CC(C)c1nnc2n1-c1c(F)cc(-c3cccnc3)cc1CC2` gave an IC50 greater than 10 µM.

In turn, `Cc1c(F)cncc1-c1cc(F)c2c(c1)CCc1nnc(C)n1-2` displayed an IC50 greater than 10 µM.

Consider `Fc1cncc(-c2cc(F)c3c(c2)CCc2nncn2-3)c1`, for which the concentration for half-maximal inhibition (IC50) was greater than 10 µM.

Regarding `O=C(c1ccccc1)c1nnc2n1-c1c(F)cc(-c3cccnc3)cc1CC2`, the IC50 is greater than 10 µM.

On to `Fc1cc(-c2cccnc2)cc2c1-n1c(nnc1-c1ccccc1)CC2`, for which the IC50 was greater than 10 µM.

The compound `Cc1c(F)cncc1-c1cc(F)c2c(c1)CCc1nncn1-2` returned an IC50 greater than 10 µM.

Consider `Cc1nnc2n1-c1c(F)cc(-c3cncc(C(C)O)c3)cc1CC2` (stereo not given), for which the half-inhibitory concentration (IC50) is greater than 10 µM.

`Cc1nnc2n1-c1c(F)cc(-c3cncc4ccccc34)cc1CC2` had a half-maximal inhibitory concentration (IC50) greater than 10 µM.

For a further assay, the target named is T2, Steroid 17-alpha-hydroxylase/17,20 lyase (Homo sapiens, UniProt P05093).
T2 sequence (P05093 whole entry): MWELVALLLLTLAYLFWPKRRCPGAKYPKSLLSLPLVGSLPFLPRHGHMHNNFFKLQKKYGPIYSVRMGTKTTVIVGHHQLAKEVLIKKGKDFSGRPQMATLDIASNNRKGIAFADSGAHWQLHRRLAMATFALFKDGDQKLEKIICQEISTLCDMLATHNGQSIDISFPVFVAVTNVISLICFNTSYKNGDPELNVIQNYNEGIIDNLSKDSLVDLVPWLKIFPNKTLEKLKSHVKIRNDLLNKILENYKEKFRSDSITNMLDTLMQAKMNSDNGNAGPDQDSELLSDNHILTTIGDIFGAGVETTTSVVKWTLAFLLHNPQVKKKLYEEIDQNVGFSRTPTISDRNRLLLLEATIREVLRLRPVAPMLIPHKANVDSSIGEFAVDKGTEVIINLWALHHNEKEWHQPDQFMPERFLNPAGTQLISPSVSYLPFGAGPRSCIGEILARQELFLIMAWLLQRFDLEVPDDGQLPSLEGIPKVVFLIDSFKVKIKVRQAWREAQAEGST
Nature of the assay: Inhibition of human CYP17 expressed in Escherichia coli coexpressing human CYP17 and NADPH-P450 reductase.
For `Fc1cc2c(cc1-c1cccnc1)CCc1nnc(-c3ccncc3)n1-2`, the half-inhibitory concentration (IC50) is greater than 10 µM.

With `Fc1cc2c(cc1-c1cccnc1)CCc1nncn1-2`, the IC50 is greater than 10 µM.

`Cc1nnc2n1-c1c(F)cc(-c3cncc(-c4ccccc4)c3)cc1CC2`: the half-inhibitory concentration (IC50) is greater than 10 µM.

For the compound `CC(=O)c1cncc(-c2cc(F)c3c(c2)CCc2nnc(C)n2-3)c1`, the IC50 is greater than 10 µM.

`CC(C)c1nnc2n1-c1c(F)cc(-c3cccnc3)cc1CC2`: the 50% inhibitory concentration (IC50) was greater than 10 µM.

On to `Cc1c(F)cncc1-c1cc(F)c2c(c1)CCc1nnc(C)n1-2`, for which the concentration for half-maximal inhibition (IC50) is greater than 10 µM.

`Fc1cncc(-c2cc(F)c3c(c2)CCc2nncn2-3)c1` registered a concentration for half-maximal inhibition (IC50) greater than 10 µM.

Compound `O=C(c1ccccc1)c1nnc2n1-c1c(F)cc(-c3cccnc3)cc1CC2` registered an IC50 greater than 10 µM.

The compound `Fc1cc(-c2cccnc2)cc2c1-n1c(nnc1-c1ccccc1)CC2` displayed a half-inhibitory concentration (IC50) greater than 10 µM.

`Cc1c(F)cncc1-c1cc(F)c2c(c1)CCc1nncn1-2`: the 50% inhibitory concentration (IC50) is greater than 10 µM.

Turning to `Cc1nnc2n1-c1c(F)cc(-c3cncc(C(C)O)c3)cc1CC2` (stereo not given), the IC50 was greater than 10 µM.

For the compound `Cc1nnc2n1-c1c(F)cc(-c3cncc4ccccc34)cc1CC2`, the IC50 was greater than 10 µM.

For the next assay, the target named is T3, Cytochrome P450 11B1, mitochondrial (Homo sapiens, UniProt P15538).
T3 sequence (P15538 whole entry): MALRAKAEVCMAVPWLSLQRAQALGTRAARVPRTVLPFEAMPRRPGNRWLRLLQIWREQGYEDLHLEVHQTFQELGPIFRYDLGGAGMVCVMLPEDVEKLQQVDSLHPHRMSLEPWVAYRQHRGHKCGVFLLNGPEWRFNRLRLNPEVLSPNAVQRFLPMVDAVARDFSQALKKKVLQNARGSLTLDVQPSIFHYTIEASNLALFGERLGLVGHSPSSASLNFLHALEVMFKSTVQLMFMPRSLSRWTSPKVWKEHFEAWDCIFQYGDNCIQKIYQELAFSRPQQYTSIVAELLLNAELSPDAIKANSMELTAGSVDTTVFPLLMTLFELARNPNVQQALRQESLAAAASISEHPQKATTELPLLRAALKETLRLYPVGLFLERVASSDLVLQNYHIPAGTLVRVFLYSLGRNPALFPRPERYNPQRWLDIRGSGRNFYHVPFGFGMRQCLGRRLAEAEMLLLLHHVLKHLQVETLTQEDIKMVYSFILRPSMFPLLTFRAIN
In words: Inhibition of human CYP11B1 expressed in V79 MZh cells using [14C]-deoxycorticosterone substrate incubated for 6 hrs by HPTLC method. It counts as cell-based, V79MZh. In outline: (§1)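 V79 MZh cells expressing human CYP11B1 or CYP11B2 were incubated 6 h with [¹⁴C]-deoxycorticosterone and inhibitor at various concentrations. Steroids were extracted with ethyl acetate, separated by HPTLC and quantified by phosphoimager.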
Take `Fc1cc2c(cc1-c1cccnc1)CCc1nnc(-c3ccncc3)n1-2`: the IC50 was greater than 10 µM.

In turn, `CC(C)c1nnc2n1-c1c(F)cc(-c3cccnc3)cc1CC2` displayed an IC50 greater than 10 µM.

For the compound `Cc1c(F)cncc1-c1cc(F)c2c(c1)CCc1nnc(C)n1-2`, the half-inhibitory concentration (IC50) turned out to be 4.52 µM.

As to `Fc1cncc(-c2cc(F)c3c(c2)CCc2nncn2-3)c1`, the IC50 is greater than 10 µM.

The compound `O=C(c1ccccc1)c1nnc2n1-c1c(F)cc(-c3cccnc3)cc1CC2` yielded an IC50 greater than 10 µM.

Consider `Fc1cc(-c2cccnc2)cc2c1-n1c(nnc1-c1ccccc1)CC2`, for which the IC50 was greater than 10 µM.

Compound `Cc1c(F)cncc1-c1cc(F)c2c(c1)CCc1nncn1-2` registered a 50% inhibitory concentration (IC50) of 5.7 µM.

For a further assay, the species on record is Homo sapiens. In words: Selectivity index, ratio of IC50 for human CYP11B1 to IC50 human CYP11B2.
For the compound `Fc1cc2c(cc1-c1cccnc1)CCc1nncn1-2`, the Ratio IC50 is 32.

Take `Cc1nnc2n1-c1c(F)cc(-c3cncc(-c4ccccc4)c3)cc1CC2`: the Ratio IC50 came out at 60.

On to `CC(=O)c1cncc(-c2cc(F)c3c(c2)CCc2nnc(C)n2-3)c1`, for which the Ratio IC50 was 78.

For `Cc1c(F)cncc1-c1cc(F)c2c(c1)CCc1nnc(C)n1-2`, the Ratio IC50 was 232.

As to `Cc1c(F)cncc1-c1cc(F)c2c(c1)CCc1nncn1-2`, the Ratio IC50 amounted to 134.

`Cc1nnc2n1-c1c(F)cc(-c3cncc(C(C)O)c3)cc1CC2` (stereo not given): the Ratio IC50 amounted to 138.

Consider `Cc1nnc2n1-c1c(F)cc(-c3cncc4ccccc34)cc1CC2`, for which the Ratio IC50 was found to be 49.

Another assay addresses T4, Cytochrome P450 11B2, mitochondrial (Homo sapiens, UniProt P19099).
T4 sequence (P19099 whole entry): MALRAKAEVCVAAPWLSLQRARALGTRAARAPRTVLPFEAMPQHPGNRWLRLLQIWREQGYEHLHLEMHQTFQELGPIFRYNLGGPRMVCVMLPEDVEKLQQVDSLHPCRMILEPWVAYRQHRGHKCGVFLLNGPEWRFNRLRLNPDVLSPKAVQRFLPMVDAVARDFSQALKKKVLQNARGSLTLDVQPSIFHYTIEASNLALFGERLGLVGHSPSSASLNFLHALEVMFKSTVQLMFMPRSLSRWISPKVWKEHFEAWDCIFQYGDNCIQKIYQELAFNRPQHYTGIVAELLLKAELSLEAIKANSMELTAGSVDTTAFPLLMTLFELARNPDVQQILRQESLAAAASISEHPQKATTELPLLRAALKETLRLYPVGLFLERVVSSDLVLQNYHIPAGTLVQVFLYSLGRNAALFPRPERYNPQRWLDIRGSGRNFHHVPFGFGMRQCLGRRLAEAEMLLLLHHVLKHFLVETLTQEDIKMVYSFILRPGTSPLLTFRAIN
In words: Inhibition of human CYP11B2 expressed in V79 MZh cells using [14C]-deoxycorticosterone substrate incubated for 6 hrs by HPTLC method. It counts as cell-based, V79MZh. An outline of the steps:
as §1
On to `Fc1cc2c(cc1-c1cccnc1)CCc1nnc(-c3ccncc3)n1-2`, for which the IC50 is greater than 10 µM.

Consider `CC(C)c1nnc2n1-c1c(F)cc(-c3cccnc3)cc1CC2`, for which the IC50 was greater than 10 µM.

Take `Cc1c(F)cncc1-c1cc(F)c2c(c1)CCc1nnc(C)n1-2`: half-maximal inhibition (IC50) required 0.0195 µM.

Compound `Fc1cncc(-c2cc(F)c3c(c2)CCc2nncn2-3)c1` showed an IC50 of 0.335 µM.

`O=C(c1ccccc1)c1nnc2n1-c1c(F)cc(-c3cccnc3)cc1CC2` came in with a concentration for half-maximal inhibition (IC50) of 0.708 µM.

In turn, `Fc1cc(-c2cccnc2)cc2c1-n1c(nnc1-c1ccccc1)CC2` displayed an IC50 greater than 10 µM.

Compound `Cc1c(F)cncc1-c1cc(F)c2c(c1)CCc1nncn1-2` yielded an IC50 of 0.0425 µM.
